In PubChem BioAssay one finds outcome, activation and potentiation data, which are given here for 30 molecules.

Experiment [1] can be described thus: thallium flux activation in parental CHO cells, counter-screen for KCNQ1 potentiator project (AID 493006;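 active = duplicate-averaged activation above buffer control mean plus 5 SD of those controls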;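 for activation: fluorescence ratio of max minus min over baseline after K+ and Tl+ depolarization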). To be noted: parental CHO-K1 cells, FluxOR thallium flux, at 10 µM; active compounds read high. In short, it runs like this:
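Material: parental CHO-K1 cells, FluxOR dye-loaded; Also added: Potassium/thallium depolarization pulse; Schedule: overnight 37 °C plating, 90 min dye, 20 min dark compound; Signal: kinetic FluxOR fluorescence, 10 s baseline, 110 s after stimulus.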

The target of experiment [2] is Potassium voltage-gated channel subfamily KQT member 1 (Homo sapiens) (UniProt P51787). Nature of the experiment: KCNQ1 potassium channel potentiators, confirmation, FluxOR thallium flux, CHO cells, duplicates (AID 493007).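 For outcome: cells depolarized by a potassium plus thallium sulfate stimulus after compound.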 The note with it: KCNQ1 cell line, FluxOR thallium flux fluorescence, at 10 µM; active compounds read high, % of reference activator effect, buffer zero. Summed up:
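System: KCNQ1-expressing CHO cell line; technique: kinetic thallium influx fluorescence with FluxOR dye, 10 s baseline, 110 s post-stimulus; timing: dye 90 min then compound 20 min, both at room temperature; controls: buffer-only wells as 0% and R-L3 activator as 100%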

In experiment [3] the target is Potassium voltage-gated channel subfamily KQT member 2 (Rattus norvegicus) (UniProt O88943). Nature of the experiment: rat KCNQ2 channel potentiation, selectivity assay for KCNQ1 potentiator project, KCNQ2-CHO-K1 cells (AID 493009;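 active = mean duplicate potentiation above the buffer control mean plus 5 SD of buffer wells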;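 note: assay conditions were tuned for KCNQ1 rather than KCNQ2 modulators; signal is max minus min fluorescence divided by baseline after thallium stimulus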). The note with it: FluxOR thallium flux fluorescence, at 10 µM; active compounds read high, scaled: buffer 0, activator control 100.
In experiment [4] the target is Potassium voltage-gated channel subfamily KQT member 1 (Homo sapiens) (UniProt P51787). Nature of the experiment: KCNQ1 channel current potentiators, confirmation, orthogonal assay for KCNQ1 potentiator project, IonWorks patch clamp, KCNQ1-CHO cells (AID 493184;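 active = current rise at least 3 SD above the untreated control mean in each of two repeat wells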). To be noted: automated patch clamp current, at 10 µM; active compounds read high. In short, it runs like this: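 Test system: KCNQ1-expressing CHO cells. Medium: pH 7.4 external bath. Probe or stimulus: voltage step from -90 mV holding to +40 mV, 2,000 ms. Compound: 10 µM final, single point. Detection: automated perforated-patch electrophysiology. Read-out: percent current increase versus pre-compound level. Repeats: two replicates.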

Activity calls are given as the source filed them.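 Rule for the calls, unless noted: active = potentiation averaged over duplicate wells exceeding buffer-only control mean by more than 3 SD; inactive = the rest.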

Potassium voltage-gated channel subfamily KQT member 1 (Homo sapiens), sequence (P51787 whole entry, looked up): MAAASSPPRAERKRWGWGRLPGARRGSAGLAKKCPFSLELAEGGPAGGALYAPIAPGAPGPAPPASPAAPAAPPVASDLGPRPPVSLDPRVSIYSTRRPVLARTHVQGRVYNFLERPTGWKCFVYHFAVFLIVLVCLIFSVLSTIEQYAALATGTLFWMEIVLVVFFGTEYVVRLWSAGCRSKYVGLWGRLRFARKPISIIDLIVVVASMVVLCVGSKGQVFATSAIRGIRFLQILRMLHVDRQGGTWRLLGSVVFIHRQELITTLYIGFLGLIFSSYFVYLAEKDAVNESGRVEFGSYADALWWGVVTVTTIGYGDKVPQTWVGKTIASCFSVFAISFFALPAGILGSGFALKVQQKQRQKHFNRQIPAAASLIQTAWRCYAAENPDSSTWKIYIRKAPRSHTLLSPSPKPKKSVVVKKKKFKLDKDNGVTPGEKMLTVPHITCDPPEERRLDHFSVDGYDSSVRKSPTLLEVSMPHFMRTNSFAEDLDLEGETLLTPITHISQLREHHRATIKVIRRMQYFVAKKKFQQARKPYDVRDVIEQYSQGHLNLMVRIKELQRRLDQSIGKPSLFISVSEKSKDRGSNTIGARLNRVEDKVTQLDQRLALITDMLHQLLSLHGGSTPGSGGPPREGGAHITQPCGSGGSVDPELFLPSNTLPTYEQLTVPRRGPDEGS
Potassium voltage-gated channel subfamily KQT member 2 (Rattus norvegicus), sequence (O88943 whole entry, looked up): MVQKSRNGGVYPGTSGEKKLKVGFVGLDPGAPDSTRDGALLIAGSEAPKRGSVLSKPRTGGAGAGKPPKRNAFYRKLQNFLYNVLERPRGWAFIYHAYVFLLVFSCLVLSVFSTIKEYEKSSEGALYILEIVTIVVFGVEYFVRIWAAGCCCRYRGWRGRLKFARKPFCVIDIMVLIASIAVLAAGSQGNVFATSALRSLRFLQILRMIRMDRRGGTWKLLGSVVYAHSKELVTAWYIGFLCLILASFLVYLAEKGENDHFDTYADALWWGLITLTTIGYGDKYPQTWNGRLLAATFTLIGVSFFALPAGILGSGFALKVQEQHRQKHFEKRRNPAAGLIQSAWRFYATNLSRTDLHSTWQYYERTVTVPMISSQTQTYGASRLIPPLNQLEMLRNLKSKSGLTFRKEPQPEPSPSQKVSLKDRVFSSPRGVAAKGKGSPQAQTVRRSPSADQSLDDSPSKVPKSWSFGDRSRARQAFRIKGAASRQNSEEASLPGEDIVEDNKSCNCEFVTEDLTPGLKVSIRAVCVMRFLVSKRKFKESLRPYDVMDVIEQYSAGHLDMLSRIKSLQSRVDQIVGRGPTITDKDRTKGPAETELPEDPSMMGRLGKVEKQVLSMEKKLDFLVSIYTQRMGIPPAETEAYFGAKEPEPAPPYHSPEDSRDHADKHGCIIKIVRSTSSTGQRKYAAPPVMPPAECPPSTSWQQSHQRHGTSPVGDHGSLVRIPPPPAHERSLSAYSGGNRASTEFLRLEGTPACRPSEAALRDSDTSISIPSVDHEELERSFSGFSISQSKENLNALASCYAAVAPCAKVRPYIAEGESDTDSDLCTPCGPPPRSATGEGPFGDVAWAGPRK

Turning to `COc1cccc(Oc2cnc(N)nc2-c2ccc(OC)cc2O)c1`, the outcome in experiment [1], in experiment [2], in experiment [3] and in experiment [4] was inactive.
As to `CCC(CC)C1=NN2C(=N)/C(=C\c3cc(C)n(-c4cccc(C)c4)c3C)C(=O)N=C2S1`, the outcome in experiment [1], in experiment [2], in experiment [3] and in experiment [4] was inactive.
`CCN1c2ccccc2-c2nc3ccccc3n2C1c1cccnc1` (stereo not given): the result in experiment [1], in experiment [2], in experiment [3] and in experiment [4] was inactive.
In the case of `CCCOc1ccc(Cc2nc(N)nc(N)n2)cc1`, the result in experiment [1], in experiment [2], in experiment [3] and in experiment [4] was inactive.
Take `CCOC(=O)c1c(CN2CCN(CCO)CC2)n(C)c2cc(Br)c(OC)cc12`: the outcome in experiment [1], in experiment [2], in experiment [3] and in experiment [4] was inactive.
Consider `COc1ccc2cc(CCNC(=O)C3CCCC3)c(=O)[nH]c2c1`, for which the result in experiment [1], in experiment [2], in experiment [3] and in experiment [4] was inactive.
`O=C(Nc1ccc(N2CCN(c3ccc(O)cc3)CC2)cc1)Oc1ccccc1`: the outcome in experiment [1], in experiment [2], in experiment [3] and in experiment [4] was inactive.
Take `CCCC(=O)Nc1cc(Cl)ccc1N1CCN(C(=O)CC)CC1`: the outcome in experiment [1], in experiment [2], in experiment [3] and in experiment [4] was inactive.
`Cc1cc(C(=O)OCC(=O)NCc2ccco2)c(C)n1-c1ccc(F)cc1`: the activation in experiment [1] was 283% (active). The potentiation in experiment [2] was 116% (active); in experiment [3], 323% (active). Further, the outcome in experiment [4] was inactive.
In the case of `O=c1c(O)c(-c2ccc3c(c2)OCO3)oc2ccccc12`, the result in experiment [1] and in experiment [4] was inactive. Moreover, the potentiation in experiment [2] is 41.5% (active); in experiment [3] it was 162% (active).
For `CCC(Cc1ccccc1)n1c(=S)[nH]c2ccccc2c1=O` (stereo not given), the result in experiment [1], in experiment [3] and in experiment [4] was inactive. Moreover, the potentiation in experiment [2] is 19% (active).
As for `COC(=O)C1CCCN1C(=O)COc1ccc(Cl)cc1Br` (stereo not given), the activation in experiment [1] was 152% (active). For the same molecule, the result in experiment [2] and in experiment [4] was inactive. Moreover, in experiment [3], the potentiation was 158% (active).
In the case of `CCCn1cc(NC(=O)c2cc(-c3ccccc3)on2)cn1`, the result in experiment [1], in experiment [3] and in experiment [4] was inactive. Further, the potentiation in experiment [2] is 25% (active).
Take `Cc1ccccc1NC(=S)NC(=O)c1cc(-c2ccccc2)nc2ccccc12`: the activation in experiment [1] was 151% (active). In addition, the potentiation was 53% (active) in experiment [2] and 158% (active) in experiment [3]. Also, the result in experiment [4] was inactive.
As to `COc1cccc(C(=O)NC(=S)N2c3ccccc3CC2C)c1OC` (stereo not given), the outcome in experiment [1], in experiment [2], in experiment [3] and in experiment [4] was inactive.
In the case of `S=c1nc(-c2ccccc2)[nH]c2ccccc12`, in experiment [1], the activation is 316% (active). Further, the potentiation in experiment [2] is 110% (active); in experiment [3], 294% (active). Also, the result in experiment [4] was inactive.
As to `C/C(CCc1oc2c(Br)cc(Br)cc2c1-c1ccc(C)o1)=N\O`, the outcome in experiment [1], in experiment [2], in experiment [3] and in experiment [4] was inactive.
Regarding `CC/C(=N/NC(=O)c1ccc(Br)o1)c1ccc(Cl)cc1`, the outcome in experiment [1], in experiment [2], in experiment [3] and in experiment [4] was inactive.
As for `CCCCN(CCCC)C(=S)N/N=C/c1c(C)[nH]n(-c2ccccc2)c1=O`, the activation in experiment [1] is 198% (active). Also, the potentiation is 123% (active) in experiment [2] and 239% (active) in experiment [3]. Besides, the result in experiment [4] was inactive.
For the molecule `CCOc1ccc(C(=O)NC(=S)N(Cc2ccccc2)Cc2ccccc2)cc1`, the activation in experiment [1] is 395% (active). Further, the values for the potentiation in experiment [2] and in experiment [3] were 296% (active) and 522% (active), respectively. The outcome in experiment [4] was inactive.
As for `Cc1[nH]n(-c2ccc(F)cc2)c(=O)c1/C=N/c1sc2c(c1C#N)CCCC2`, the activation in experiment [1] was 276% (active). The potentiation is 85.5% (active) in experiment [2] and 246% (active) in experiment [3]. Further, the outcome in experiment [4] was inactive.
With `CN1C(=O)CC(N2CCN(CC(=O)N3CCCC3)CC2)C1=O` (stereo not given), the outcome in experiment [1], in experiment [2], in experiment [3] and in experiment [4] was inactive.
As for `Cc1ccc(Cl)cc1NC(=S)N/N=C/c1cccc2ccccc12`, the result in experiment [1], in experiment [3] and in experiment [4] was inactive. Besides, in experiment [2], the potentiation is 32% (active).
With `Cc1ccc(C(=O)Nc2nnn(C)n2)cc1`, the result in experiment [1], in experiment [2], in experiment [3] and in experiment [4] was inactive.
Turning to `CCOc1ccc2nc(/N=C/c3c(C)[nH]n(-c4ccc(C)cc4)c3=O)sc2c1`, the activation in experiment [1] is 356% (active). The values for the potentiation in experiment [2] and in experiment [3] were 120% (active) and 332% (active), respectively. For the same molecule, the outcome in experiment [4] was inactive.
Take `CC(C)c1nc2n[nH]c(N)c2c2c1CSC(C)(C)C2`: the result in experiment [1], in experiment [3] and in experiment [4] was inactive. Besides, the potentiation in experiment [2] is 31.5% (active).
`Oc1c(N=Nc2ccccn2)ccc2ccccc12`: the activation in experiment [1] is 182% (active). The potentiation is 91.5% (active) in experiment [2] and 168% (active) in experiment [3]. In addition, the result in experiment [4] was inactive.
With `Cc1nn(-c2ccccc2)c(Cl)c1/C=C1\SC(=S)NC1=O`, in experiment [1], the activation was 614% (active). Also, the figures for the potentiation in experiment [2] and in experiment [3] were 295% (active) and 704% (active), respectively. Moreover, the outcome in experiment [4] was inactive.
On to `N#Cc1cn(CC(=O)NCC2CCCO2)c2ccccc12` (stereo not given), for which the outcome in experiment [1], in experiment [2], in experiment [3] and in experiment [4] was inactive.
For the molecule `COc1ccc(CN(C)CC(=O)Nc2ccc(Cl)cc2C(F)(F)F)c(OC)c1`, the outcome in experiment [1], in experiment [3] and in experiment [4] was inactive. In addition, the potentiation in experiment [2] was 37.5% (active).
